According to PubChem BioAssay:
Calls of active or inactive are those of the source.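 The calls were made as follows, unless noted: active = viability at or under a set limit in both replicates, limit being median viability minus 3 SD (cut at about 48% in these data, passing the limit was not always enough); inconclusive = at or under the limit in just one replicate; inactive = at or above the limit in both replicates.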

Columns and labels:
[1] = reducers of endogenous Her2 protein level, primary screen, SKBR3 breast tumor cells, AlphaScreen, ATP viability (AID 461;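 active = Her2 level under about 52% in both replicate screens, with viability over 70% of control, limit read from the data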;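 as to Her2 level: lower value means less Her2 protein in the cells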;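 as to viability: percent of carrier control wells set as 100% viability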); conditions: 18-24 h, measured here: SKBR3 viability, ATP luminescence, at 10 µM
[2] = molecular target: Receptor tyrosine-protein kinase erbB-2 (Homo sapiens) (UniProt P04626); experiment: as above; conditions: 18-24 h, at 10 µM, stronger effect = lower value
Sequence of Receptor tyrosine-protein kinase erbB-2 (Homo sapiens) (P04626 whole entry, looked up): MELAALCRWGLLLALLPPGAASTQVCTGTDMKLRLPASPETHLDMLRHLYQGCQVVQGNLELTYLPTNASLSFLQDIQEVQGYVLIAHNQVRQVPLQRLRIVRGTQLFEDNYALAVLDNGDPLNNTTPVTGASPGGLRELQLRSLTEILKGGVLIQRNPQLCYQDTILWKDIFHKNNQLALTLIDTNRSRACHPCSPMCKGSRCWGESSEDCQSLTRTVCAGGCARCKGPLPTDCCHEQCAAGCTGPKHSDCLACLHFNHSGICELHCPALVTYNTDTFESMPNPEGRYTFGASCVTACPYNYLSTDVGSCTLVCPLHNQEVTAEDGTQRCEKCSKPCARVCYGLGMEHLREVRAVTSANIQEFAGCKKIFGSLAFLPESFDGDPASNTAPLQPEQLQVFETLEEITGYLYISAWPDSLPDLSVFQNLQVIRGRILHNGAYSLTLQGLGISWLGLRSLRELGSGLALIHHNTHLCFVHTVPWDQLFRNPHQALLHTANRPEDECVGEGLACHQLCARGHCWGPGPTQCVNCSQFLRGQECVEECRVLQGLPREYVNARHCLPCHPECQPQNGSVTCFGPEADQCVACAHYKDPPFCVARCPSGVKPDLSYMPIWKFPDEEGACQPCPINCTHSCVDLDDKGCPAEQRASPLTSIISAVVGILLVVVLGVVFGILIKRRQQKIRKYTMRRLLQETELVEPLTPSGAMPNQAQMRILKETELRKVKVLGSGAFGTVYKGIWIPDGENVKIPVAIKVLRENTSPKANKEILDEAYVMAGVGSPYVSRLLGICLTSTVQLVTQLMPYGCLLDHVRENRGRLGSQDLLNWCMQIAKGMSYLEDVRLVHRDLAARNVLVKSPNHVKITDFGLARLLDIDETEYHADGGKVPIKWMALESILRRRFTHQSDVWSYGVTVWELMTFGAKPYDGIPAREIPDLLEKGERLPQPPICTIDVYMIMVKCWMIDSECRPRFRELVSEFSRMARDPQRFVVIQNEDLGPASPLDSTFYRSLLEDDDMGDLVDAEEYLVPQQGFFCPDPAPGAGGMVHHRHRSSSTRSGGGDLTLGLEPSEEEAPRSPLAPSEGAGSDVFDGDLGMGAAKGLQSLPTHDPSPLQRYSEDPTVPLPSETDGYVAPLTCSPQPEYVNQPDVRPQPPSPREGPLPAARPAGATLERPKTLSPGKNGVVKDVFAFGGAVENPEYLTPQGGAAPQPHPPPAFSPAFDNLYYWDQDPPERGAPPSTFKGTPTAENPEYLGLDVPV

[3] = SK-BR-3 cell growth inhibitors, pilot screen, 24 h, human (AID 572;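 active = viability at or below 10% of carrier control in both of two separate runs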;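 also: compound exposure lasted between 18 and 24 h rather than exactly 24 h; 100% = carrier-treated control wells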); conditions: SK-BR-3 viability, CellTiter-Glo luminescence, at 10 µM, stronger effect = lower value
[4] = HUVEC growth inhibition – cell-based, human, primary screen (AID 575;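 active = viability at or below 30% in both replicate assays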;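 also: 100% = median of untreated cell wells with 0.1% DMSO on each plate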); conditions: HUVEC proliferation, CellTiter-Glo luminescence, 72 h; at 10 µM; stronger effect = lower value
Procedure, shortened: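 system = HUVEC primary cells | amount = 1250 cells/well | buffer or medium = supplemented EBM, 2% fetal bovine serum | dosing = single-point 10 µM, DMSO 0.1% final | times = 72 h compound incubation | detection = CTG luminescence | read-out = % viability relative to median vehicle-well signal on each plate | control set = vehicle and MePR control wells | format = collagen-coated 384-well format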

[5] = growth inhibitors of H69AR lung tumor, primary screen, human, duplicate replicates (AID 580); conditions: H69AR lung tumor cells viability, ATP luminescence, 72 h; at 10 µM; stronger effect = lower value;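 also: 100% = mean luminescence of untreated wells and 0% = no signal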
[6] = reversal of MRP1-mediated doxorubicin resistance, pilot screen, H69AR cells, doxorubicin co-treatment (AID 601;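 active = viability loss from added drug above about 55%, and viability with drug at most 40%, in both replicates, limit read from the data, passing the limit was not always enough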); conditions: CellTiter-Glo, 72 h, at 10 µM; for differential viability (reversal): stronger effect = higher value
[7] = 384-well plate pilot, post-Golgi transport modulator project, inhibition of yeast transport mutant growth (AID 636; in the data active = inhibition above about 31%); conditions: absorbance 615 nm, about 18 h, stronger effect = higher value
[8] = growth suppression of yeast trafficking mutant, preliminary HTS, modulators of trafficking downstream of Golgi apparatus project, 1536-format plate, OD 615 nm (AID 637; in the data active = inhibition above about 30%); conditions: yeast transport mutant growth, absorbance 615 nm, 18 h; stronger effect = higher value
[9] = H69AR cells + 2 uM doxorubicin, measured here: viability with 2 uM doxorubicin, stronger effect = lower value
[10] = H69AR cells, compound alone cytotoxicity

Row | Structure (SMILES) | viability [1] [%] | Her2 level [2] | viability [3] | viability [4] | viability [5] | differential viability (reversal) ([6]; H69AR cells + 2 uM doxorubicin) | viability [6, 9] [%] | viability [6, 10] [%] | inhibition [7] | inhibition [8]
1 | COc1ccc2nc(NC(=O)c3ccoc3C)sc2c1 | 99 | 87.5% (inactive) | 99% (inactive) | 23.9% (active) | 26.1% (active) | -13.7% (inactive) | 39.8 | 26.1 | -3.82% (inactive) | 6.33% (inactive)
2 | COC(=O)c1ccc(NC(=O)Cn2nnc3ccccc32)cc1 | 94 | 82.5% (inactive) | 94% (inactive) | 109% (inactive) | 108% (inactive) | 17.7% (inactive) | 90 | 108 | 0.13% (inactive) | 0% (inactive)
3 | Cc1cccc(CS(=O)(=O)Cc2ccc(C(=O)NCC3CCCO3)o2)c1 (stereo not given) | 85.5 | 108% (inactive) | 85.5% (inactive) | 114% (inactive) | 94.7% (inactive) | -7.89% (inactive) | 103 | 94.7 | -2.89% (inactive) | -4.19% (inactive)
4 | CCCCP(=O)(CCCC)Cc1ccccc1O | 99.5 | 104% (inactive) | 99.5% (inactive) | 103% (inactive) | 97.1% (inactive) | 7.29% (inactive) | 89.8 | 97.1 | -5.32% (inactive) | -6.07% (inactive)
5 | COc1cccc(C2C(C(=O)c3cc4ccccc4o3)=C(O)C(=O)N2CCN(C)C)c1OC (stereo not given) | 104 | 94.5% (inactive) | 104% (inactive) | 96.8% (inactive) | 100% (inactive) | 4.93% (inactive) | 95.4 | 100 | -3.87% (inactive) | 11.3% (inactive)
6 | Cc1cc(OCC(=O)N2CCCC2)cc(C)c1Cl | 102 | 96% (inactive) | 102% (inactive) | 101% (inactive) | 89.6% (inactive) | 16.1% (inactive) | 73.5 | 89.6 | -6.8% (inactive) | -0.33% (inactive)
7 | COC(=O)CCC(=O)Nc1cccc(Cl)c1 | 118 | 87% (inactive) | 118% (inactive) | 90.1% (inactive) | 85.4% (inactive) | -5.69% (inactive) | 91.1 | 85.4 | -0.65% (inactive) | -2.54% (inactive)
8 | CN=C(Nc1cc(C)nn1-c1ccccc1)c1ccccc1 | 93 | 95.5% (inactive) | 93% (inactive) | 86.6% (inactive) | 93.6% (inactive) | -3.59% (inactive) | 97.2 | 93.6 | -2% (inactive) | -3.55% (inactive)
9 | Cc1ccnc(NC(=O)CCC(=O)N(CC(=O)NC(C)(C)C)C2CCCC2)c1 | 108 | 99.5% (inactive) | 108% (inactive) | 92.7% (inactive) | 93.2% (inactive) | 0.62% (inactive) | 92.6 | 93.2 | -4.94% (inactive) | 5.56% (inactive)
10 | CCN(CCNC(=O)C1CCN(S(C)(=O)=O)CC1)c1ccccc1 | 91 | 104% (inactive) | 91% (inactive) | 93.3% (inactive) | 88.2% (inactive) | 5.42% (inactive) | 82.8 | 88.2 | -1.67% (inactive) | -1% (inactive)
11 | COC(=O)c1ccc(NC(=O)CN2CCN(c3ccc(Cl)cc3)CC2)cc1 | 96.5 | 100% (inactive) | 96.5% (inactive) | 104% (inactive) | 96.1% (inactive) | -0.5% (inactive) | 96.6 | 96.1 | 0.13% (inactive) | 12.9% (inactive)
12 | CS(=O)(=O)c1ccc2nc(NC(=O)c3cccs3)sc2c1 | 99 | 74.5% (inactive) | 99% (inactive) | 64% (inactive) | 45% (active) | -6.37% (inactive) | 51.4 | 45 | -6.76% (inactive) | 2.95% (inactive)
13 | COc1ccccc1C1/C(=C(\O)c2c(C)nc3c(C)cccn23)C(=O)C(=O)N1CCCN(C)C (stereo not given) | 102 | 79.5% (inactive) | 102% (inactive) | 85.3% (inactive) | 102% (inactive) | 12.5% (inactive) | 89.2 | 102 | -7.43% (inactive) | 5.67% (inactive)
14 | O=C(CCS(=O)(=O)c1cccc2nonc12)Nc1cccc2c1CCCC2 | 94.5 | 114% (inactive) | 94.5% (inactive) | 103% (inactive) | 95.5% (inactive) | 12% (inactive) | 83.5 | 95.5 | -6.44% (inactive) | -3.65% (inactive)
15 | COc1ccccc1C1c2c(oc3ccc(Cl)cc3c2=O)C(=O)N1c1cc(C)on1 (stereo not given) | 86.5 | 82.5% (inactive) | 86.5% (inactive) | 70.7% (inactive) | 72.2% (inactive) | -3.51% (inactive) | 75.7 | 72.2 | -2.93% (inactive) | 8.71% (inactive)
16 | Nc1nonc1-c1noc(CCCCCN2C(=O)c3ccccc3C2=O)n1 | 102 | 102% (inactive) | 102% (inactive) | 108% (inactive) | 105% (inactive) | 7.63% (inactive) | 97.6 | 105 | -4.4% (inactive) | -6.61% (inactive)

Row | Structure (SMILES) | viability [1] [%] | Her2 level [2] | viability [3] | viability [4] | viability [5] | differential viability (reversal) ([6]; H69AR cells + 2 uM doxorubicin) | viability [6, 9] [%] | viability [6, 10] [%] | inhibition [7] | inhibition [8]
17 | COc1ccc(-c2cc(C(F)(F)F)nc(N3CCN(c4ccc(F)cc4)CC3)n2)cc1OC | 78.5 | 88% (inactive) | 78.5% (inactive) | 71.7% (inactive) | 85.5% (inactive) | 6.42% (inactive) | 79.1 | 85.5 | -2.97% (inactive) | 13.9% (inactive)
18 | CC1(C)CC(=O)C2=C(C1)OC(N)=C(C#N)C2C1CC=CCC1 (stereo not given) | 108 | 93% (inactive) | 108% (inactive) | 91.4% (inactive) | 81.6% (inactive) | 12.5% (inactive) | 69.1 | 81.6 | -7.53% (inactive) | -2.22% (inactive)
19 | Cn1c(=O)c2c(-c3ccccc3)n(CCCN3CCOCC3)cc2n(C)c1=O | 77.5 | 98.5% (inactive) | 77.5% (inactive) | 69.7% (inactive) | 82.2% (inactive) | 10.4% (inactive) | 71.9 | 82.2 | 2.21% (inactive) | -4.29% (inactive)
20 | CN(C)c1ccc(NC(=O)c2cc3c(=O)n4ccccc4nc3n2C)cc1 | 87.5 | 72.5% (inactive) | 87.5% (inactive) | 97.8% (inactive) | 80.3% (inactive) | -3.47% (inactive) | 83.8 | 80.3 | -0.54% (inactive) | 14.1% (inactive)
21 | COc1cc2c(cc1OC)C(c1cccnc1)CC(=O)N2 (stereo not given) | 106 | 95% (inactive) | 106% (inactive) | 82.2% (inactive) | 97.4% (inactive) | 8.69% (inactive) | 88.7 | 97.4 | -1.73% (inactive) | -0.98% (inactive)
22 | CN(C)CCCN1C(=O)C(=O)/C(=C(/O)c2ccncc2)C1c1cccc(Br)c1 (stereo not given) | 90.5 | 97% (inactive) | 90.5% (inactive) | 118% (inactive) | 94.5% (inactive) | 5.26% (inactive) | 89.3 | 94.5 | -2.93% (inactive) | -5.9% (inactive)
23 | CCOC(=O)N1CCC(O)(c2cc(C)c(C)cc2C)CC1 | 102 | 95.5% (inactive) | 102% (inactive) | 109% (inactive) | 99.4% (inactive) | 9.24% (inactive) | 90.2 | 99.4 | -4.19% (inactive) | -5% (inactive)
24 | COc1ccc(C(=O)Cn2c(N3CCCCC3)nc3c2c(=O)n(C)c(=O)n3C)cc1OC | 94 | 98.5% (inactive) | 94% (inactive) | 83.9% (inactive) | 92.7% (inactive) | -6.42% (inactive) | 99.1 | 92.7 | 1.18% (inactive) | -1.48% (inactive)
25 | Cc1ccc(C)c(-n2c(CNC(=O)c3ccco3)nnc2SCC(=O)Nc2nnc(C)s2)c1 | 100 | 94% (inactive) | 100% (inactive) | 104% (inactive) | 96.6% (inactive) | 5.91% (inactive) | 90.7 | 96.6 | -5.6% (inactive) | 3.5% (inactive)
26 | COc1ccc(-c2cc3nc(C)c(CCC(=O)NCc4ccco4)c(C)n3n2)c(OC)c1 | 103 | 91% (inactive) | 103% (inactive) | 92.1% (inactive) | 85.8% (inactive) | -2.58% (inactive) | 88.4 | 85.8 | 0.53% (inactive) | 6.91% (inactive)
27 | O=C(O)CC1CCCC(c2ccccc2)C1=O (stereo not given) | 97 | 110% (inactive) | 97% (inactive) | 108% (inactive) | 99.6% (inactive) | 6.58% (inactive) | 93 | 99.6 | -6.4% (inactive) | -9.35% (inactive)
28 | Cc1cc(NC(=O)CSc2nc3ccsc3c(=O)n2NC(=O)c2ccccc2)no1 | 94.5 | 100% (inactive) | 94.5% (inactive) | 93.9% (inactive) | 97.1% (inactive) | 12% (inactive) | 85.1 | 97.1 | -0.93% (inactive) | 13.8% (inactive)
29 | CCc1nnc(NC(=O)c2ccc(COc3ccccc3)o2)s1 | 97 | 104% (inactive) | 97% (inactive) | 77.9% (inactive) | 111% (inactive) | 2.33% (inactive) | 109 | 111 | -3.97% (inactive) | -4.6% (inactive)
30 | COC(=O)c1ccc(CSc2nc3c(cnn3-c3ccc(F)cc3)c(=O)[nH]2)o1 | 99 | 101% (inactive) | 99% (inactive) | 65.3% (inactive) | 92.5% (inactive) | -4.38% (inactive) | 96.9 | 92.5 | -2.19% (inactive) | -1.9% (inactive)
31 | Cc1cccc(C(=O)N2CCC(n3nnc4cc(F)ccc43)CC2)c1 | 95 | 113% (inactive) | 95% (inactive) | 92.6% (inactive) | 86.4% (inactive) | -3.98% (inactive) | 90.4 | 86.4 | -3.21% (inactive) | 2.67% (inactive)
